Experimental data collected from several papers.
Protocols differ between the studies behind these lines.
MAL12: Alpha-glucosidase MAL12 (MAL12, Saccharomyces cerevisiae S288c, UniProt P53341)
ADRA1A: Alpha-1A adrenergic receptor (ADRA1A, Homo sapiens, UniProt P35348)
MAP3K7: Mitogen-activated protein kinase kinase kinase 7 (MAP3K7, Homo sapiens, UniProt O43318)

COc1cc(O)c2c(c1)O[C@H](c1ccccc1)CC2=O
inhibition (MAL12; enzyme activity, inhibitor, absorbance; 50 µM): 15.1%

COc1cc2c3c(c1OC)-c1c(OC)ccc(NC(C)=O)c1CC3N(C)CC2 (stereo not shown)
inhibition (ADRA1A; ligand displacement, radioligand; 10 µM): 10%

CCCCC(=O)Nc1ccc(-c2ccc3ncn(CCC)c(=O)c3c2)cn1
remaining binding (Serine/threonine-protein kinase tousled-like 2 (TLK2, Homo sapiens, UniProt Q86UE8); binding, competition with immobilised ligand; 0.5 µM): 87%

COc1cc2c3c(c1OC)-c1c(OC)ccc(O)c1CC3N(C)CC2 (stereo not shown)
inhibition (ADRA1A; ligand displacement, radioligand; 10 µM): 9%

CC(=O)ON=C1C=CC(=C(C#N)c2ccccc2)C=C1
activity vs control (Glycogen synthase kinase 3 (Plasmodium falciparum, UniProt O77344); enzyme activity, inhibitor, ADP detection; 20 µM): 89%

O=c1cc(-c2ccc(O)c(O)c2)oc2cc(O)cc(O)c12
inhibition (MAL12; enzyme activity, inhibitor, absorbance; 50 µM): 34.4%

CS(=O)(=NC#N)c1ccccc1Nc1nc(Nc2ccnc(CO)c2)ncc1Cl (stereo not shown)
remaining activity (MAP3K7; enzyme activity, inhibitor; 1 µM): 80.5%

O=C1C[C@@H](c2ccc(O)cc2)Oc2cc(O)cc(O)c21
inhibition (MAL12; enzyme activity, inhibitor, absorbance; 50 µM): 26.5%

Nc1ncnc2c1ncn2[C@@H]1O[C@H](COP(=O)(O)OP(=O)(O)OP(=O)(O)O)[C@@H](O)[C@H]1O
Km (Hexokinase HKDC1 (Homo sapiens, UniProt Q2TB90); enzyme activity, substrate; pH 8): 410 µM

C#Cc1cnc(Nc2ccnc(CO)c2)nc1Nc1ccccc1S(C)(=O)=NC#N (stereo not shown)
remaining activity (MAP3K7; enzyme activity, inhibitor; 1 µM): 78.9%

C1=C/COCc2cc(ccc2OCCN2CCCC2)Nc2nccc(n2)-c2cccc(c2)COC/1
remaining binding (Mitotic checkpoint serine/threonine-protein kinase BUB1 (BUB1, Homo sapiens, UniProt O43683); binding; 0.1 µM): 91%

O=c1cc(-c2ccc(O)c(O)c2)oc2c(Br)c(O)c(Br)c(O)c12
inhibition (MAL12; enzyme activity, inhibitor, absorbance; 50 µM): 95.1%

CNC(=O)c1ccccc1Nc1nc(Nc2ccc(CO)nc2)ncc1Cl
remaining activity (MAP3K7; enzyme activity, inhibitor; 1 µM): 64.9%
